SMARCA2 activ – SMARCA2 function activation, primary screen | hit rate 1% among 370,000 | activation, % at 9.1 µM | MG213 cells, MMTV-luciferase reporter, dexamethasone, overnight; in the data active = activation above about 7.8%
F508del corr – correctors of CFTR F508del function in bronchial epithelial cells | CFBE cells, YFP halide quenching; stimulated with forskolin plus potentiator P3; % fluorescence drop versus neutral controls | activity (quench increase), % at 7.58 µM | hit rate 0.36% among 350,000;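 active = mean added fluorescence quench of at least 8% versus neutral control, with both replicates also reaching 8%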;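 also: cells transiently co-express mutant CFTR-F508del with the halide-sensitive YFP; corrector assay measuring rescue of mutant channel to the surface after 24 h compound exposure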
MC4R antagonist – human MC4R antagonism in cAMP assay; P32245; hit rate 0.48% among 360,000; inhibition, % at 6.5 µM; MC4R-expressing cells, MTII-stimulated cAMP, LANCE TR-FRET;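 active = inhibition above its plate's cutoff, the mean of tested wells on that plate plus 3 SD, cut at about 29% in these data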
Target sequence (P32245 whole entry, looked up): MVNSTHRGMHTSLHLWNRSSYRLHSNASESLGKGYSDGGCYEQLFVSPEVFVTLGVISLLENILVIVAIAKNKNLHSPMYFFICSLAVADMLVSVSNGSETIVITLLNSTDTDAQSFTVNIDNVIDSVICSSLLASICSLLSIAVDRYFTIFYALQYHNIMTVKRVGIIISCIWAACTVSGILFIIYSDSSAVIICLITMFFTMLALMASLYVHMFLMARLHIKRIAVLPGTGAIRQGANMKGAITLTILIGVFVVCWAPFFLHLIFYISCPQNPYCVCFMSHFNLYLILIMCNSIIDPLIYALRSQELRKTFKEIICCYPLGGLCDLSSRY
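Assay system: U2OS-MC4R stable cell line; Also added: Melanotan II; Technique: Eu-cAMP/anti-cAMP TR-FRET, emission 671 nm; Times: 30-min compound, 1-h challenge, 1-h detection, room temperature.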
MC4R ag barr – human MC4R agonism via beta-arrestin; P32245; U2OS MC4R beta-arrestin complementation, luminescence; percent of melanotan II response, DMSO zero; activation, % at 8.9 µM; hit rate 0.98% among 360,000;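 active = activation above a per-plate cutoff, the mean activation of sample wells on that plate plus 3 SD, cut at about 8% in these data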
Numbers stand for hits. An excerpt weighted towards active compounds, which were near 2.1% of everything screened.

c1ccc(-c2cc(-c3ccccc3)[n+](-c3ccccc3)c(-c3ccccc3)c2)cc1 was read as SMARCA2 activ inactive, F508del corr inactive, MC4R antagonist inactive and MC4R ag barr inactive.
C[C@]12CC[C@H]3[C@@H](CC[C@]4(O)C[C@@H](O)CC[C@]34C=O)[C@@]1(O)CC[C@@H]2C1=CC(=O)OC1 was read as SMARCA2 activ inactive, F508del corr inactive, MC4R antagonist inactive and MC4R ag barr 27.3.
Screening N#Cc1cccc(-c2ccc([C@@H]3[C@H](CO)N4CCCCN(C(=O)Cc5ccccc5)C[C@@H]34)cc2)c1 returned F508del corr inactive.
CC12CCC3C(CCC4(O)CC(O)CCC34C=O)C1(O)CCC2C1=CC(=O)OC1 (stereo not drawn) was read as SMARCA2 activ inactive, F508del corr inactive, MC4R antagonist inactive and MC4R ag barr 21.2.
`O=[N+]([O-])c1ccc(N2CCOCC2)c2cccnc12` gave SMARCA2 activ inactive, F508del corr inactive, MC4R antagonist inactive and MC4R ag barr inactive.
Screening COC1CCC(OC2CC(C3(C)CCC4(CC(O)C(C)C(C(C)/C=C(\C)C(=O)C(C)CC(C)C(=O)O)O4)O3)OC3(OC(C4OC(O)(CO)C(C)CC4C)CC3C)C2C)OC1C (stereo not drawn) returned SMARCA2 activ inactive, F508del corr inactive, MC4R antagonist inactive and MC4R ag barr 19.5.
Fc1ccc(CCNCc2ccc(Cl)c(Cl)c2)cc1 was read as SMARCA2 activ inactive, F508del corr inactive, MC4R antagonist inactive and MC4R ag barr 8.7.
Screening CN(C)c1ccc(-[n+]2c(-c3ccccc3)cc(-c3ccccc3)cc2-c2ccccc2)cc1 returned SMARCA2 activ inactive, F508del corr 8.3, MC4R antagonist inactive and MC4R ag barr inactive.
For CC1OC(OC2C=C3CCC4C(CCC5(C)C(c6ccc(=O)oc6)CCC45O)C3(C)CC2)C(O)C(OC2OC(CO)C(O)C(O)C2O)C1O (stereo not drawn) the results were SMARCA2 activ inactive, F508del corr inactive, MC4R antagonist inactive and MC4R ag barr 36.6.
Screening C[C@H]1O[C@@H](OC2CC[C@]3(C=O)[C@H]4CC[C@]5(C)[C@@H](C6=CC(=O)OC6)CC[C@]5(O)[C@@H]4CC[C@]3(O)C2)CC2OC(C)(C)OC21 (stereo partly drawn) returned SMARCA2 activ inactive, F508del corr 8.6, MC4R antagonist inactive and MC4R ag barr 39.8.
Screening CC1(C)OC(c2ccccc2)=C/C(=C/C=C2C(=O)NC(=S)NC2=O)O1 returned SMARCA2 activ inactive and F508del corr 16.6.
COC(=O)[C@@H]1[C@@H](CO)[C@@H]2Cn3c(ccc(C4=CCCCC4)c3=O)[C@H]1N2CC1CCCCC1 was read as F508del corr inactive.
`COCC#Cc1ccc([C@H]2[C@H](CO)N3CCCCN(C(=O)Cc4ccccn4)C[C@@H]23)cc1` gave F508del corr inactive.
Screening CN(C)C(=O)Oc1ccc(C(=O)c2ccccc2)cc1 returned SMARCA2 activ 7.9, F508del corr inactive, MC4R antagonist inactive and MC4R ag barr inactive.
Screening CCC1(CC)C(=O)C=CNC1=O returned SMARCA2 activ inactive, F508del corr 29.2, MC4R antagonist inactive and MC4R ag barr inactive.
Screening CC12CCC3C(CCC4(O)CC(O)CCC34C=NO)C1(O)CCC2C1=COC(=O)C1 (stereo not drawn) returned SMARCA2 activ inactive, F508del corr inactive, MC4R antagonist inactive and MC4R ag barr 25.9.
For CC12CC[C@H]3[C@@H](CCC4(O)C[C@H](O)CCC34/C=N/NC(=O)c3ccccc3Cl)C1(O)CCC2C1=CC(=O)OC1 (stereo partly drawn) the results were SMARCA2 activ inactive, F508del corr inactive, MC4R antagonist inactive and MC4R ag barr inactive.
Screening CSc1ncc(CN2CCCC(C(=O)c3cccc(Cl)c3)C2)cn1 (stereo not drawn) returned SMARCA2 activ inactive, F508del corr inactive, MC4R antagonist inactive and MC4R ag barr inactive.
`O=c1[nH]c(=O)n(-c2cccc3ccccc23)c(O)c1/C=N/N1CCCCC1c1cccnc1` (stereo not drawn) gave SMARCA2 activ inactive, F508del corr 8.0, MC4R antagonist inactive and MC4R ag barr inactive.
Screening C[C@@H]1O[C@@H](O[C@H]2C[C@@H](O)[C@]3(CO)[C@H]4[C@H](O)C[C@]5(C)[C@@H](C6=CC(=O)OC6)CC[C@]5(O)[C@@H]4CC[C@]3(O)C2)[C@H](O)[C@H](O)[C@H]1O returned MC4R antagonist inactive and MC4R ag barr 34.7.
`CCCNC(=O)N1[C@@H]2c3ccc(-c4ccccc4OC)c(=O)n3C[C@H]1[C@H](CO)[C@H]2C(=O)OC` gave F508del corr inactive.
CN1/C(=C\C=C2C(=O)NC(=S)NC2=O)C(C)(C)c2ccccc21 was read as SMARCA2 activ inactive, F508del corr inactive, MC4R antagonist inactive and MC4R ag barr inactive.
Screening COC(=O)[C@@H]1[C@@H](CO)[C@@H]2Cn3c(ccc(-c4ccccc4)c3=O)[C@H]1N2C(=O)c1ccccc1F returned F508del corr inactive.
`COP(=O)(C#Cc1ccccc1)C(O)c1ccc(Br)cc1` (stereo not drawn) gave SMARCA2 activ inactive, F508del corr inactive, MC4R antagonist inactive and MC4R ag barr inactive.
COC(=O)[C@H]1[C@H](CO)[C@H]2Cn3c(ccc(-c4cccc(F)c4)c3=O)[C@@H]1N2Cc1cccnc1 was read as F508del corr inactive.
Screening CCOP(=O)(C#Cc1ccccc1)C(O)c1ccc(Br)cc1 (stereo not drawn) returned SMARCA2 activ inactive, F508del corr 10.3, MC4R antagonist inactive and MC4R ag barr inactive.
Screening CCCNC(=O)N1[C@@H]2Cn3c(ccc(-c4ccccc4OC)c3=O)[C@H]1[C@@H](C(=O)O)[C@@H]2CO returned F508del corr inactive.
For CN(C)C(=O)Oc1ccc(OC(=O)N(C)C)cc1 the results were SMARCA2 activ inactive, MC4R antagonist inactive and MC4R ag barr inactive.
For COC(=O)[C@@H]1[C@@H](CO)[C@@H]2Cn3c(ccc(-c4ccccc4F)c3=O)[C@H]1N2C(C)=O the results were F508del corr inactive.
`COc1ccc(CN2CCCC(C(=O)c3cccc(Cl)c3)C2)cc1` (stereo not drawn) gave SMARCA2 activ inactive, F508del corr inactive, MC4R antagonist inactive and MC4R ag barr 9.0.
For CCCCN=C[C@]12CCC(O)CC1(O)CCC1[C@@H]2CC[C@]2(C)[C@H](C3C=CC(=O)O3)CCC12O (stereo partly drawn) the results were SMARCA2 activ inactive, F508del corr inactive, MC4R antagonist inactive and MC4R ag barr 34.7.
Screening CC[C@H]1C=C(C(=O)N[C@@]2(C(=O)O)C[C@H]2CC)[C@H]2CCC(=O)[C@H]2C1 returned F508del corr inactive.
For O=[N+]([O-])c1ccc(N2CCOCC2)c2c1no[n+]2[O-] the results were SMARCA2 activ inactive, F508del corr 12.4, MC4R antagonist inactive and MC4R ag barr inactive.

Screening data: PubChem, several laboratories
